AGP1-GFP MLPCN – modulators of TOR pathway AGP1-GFP in S. cerevisiae. AID 2066. 320,000 tested, 0.02% active. S. cerevisiae AGP1-GFP multiplex flow cytometry, 3 h; GFP as percent of DMSO wells. GFP response vs DMSO, % at 10 µM;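 active means GFP response relative to DMSO above a set limit, near screen average plus 3 SD, cut at about 150% in these data; inconclusive means fewer than 70 cells counted for the yeast strain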;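 further: median GFP channel fluorescence of the gated AGP1 strain per well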
MEP2-GFP yeast – modulators of TOR pathway MEP2-GFP in S. cerevisiae | S. cerevisiae MEP2-GFP strain, flow cytometry GFP, 3 h; 100% = DMSO control level | GFP response vs DMSO, % at 10 µM | 330,000 tested, 0.51% active | AID 2016;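 active means GFP response versus DMSO above a set limit, roughly screen mean plus 3 SD, cut at about 180% in these data; inconclusive means fewer than 70 cells counted for a yeast strain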;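 further: median GFP fluorescence of the barcode-gated MEP2-GFP cells per well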
LAP4 TOR yeast – modulators of TOR pathway LAP4-GFP in S. cerevisiae | S. cerevisiae LAP4-GFP multiplex, flow cytometry GFP, 3 h; median GFP as percent of DMSO wells | GFP response vs DMSO, % at 10 µM | 320,000 tested, 0.34% active | AID 2023;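 active means GFP response vs DMSO above a set limit, about the screen mean plus 3 SD, cut at about 150% in these data; inconclusive means under 70 cell events counted for the yeast strain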
T cell modulator – modulates CD8 T cell binding to vesicles; 2C CD8+ T cell-vesicle binding, flow cytometry; stronger effect = lower value; response (vesicle binding), % at 7 µM; 330,000 tested, 0.068% active; AID 2052;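 active means response, share of CD8 T cells binding vesicles, and their 90th percentile fluorescence all below set limits, cut at about 80% in these data, passing the limit was not always enough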;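 further: values below 100% mean blocked vesicle binding to the CD8+ T cells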
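Read-out – percent CD8+ FL2 mean versus row control · System – murine 2C transgenic CD8+ T lymphocytes · Times – 1.5 h cell–vesicle binding at 37 °C, then 20 min icy labelling · Control set – naked vesicles low, QL9 vesicles with vehicle high · Detection – cytometric PE anti-B7-1 and Alexa647 anti-CD8 signals after 1% paraformaldehyde fixation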
RPL19A TOR yeast – modulators of TOR pathway RPL19A-GFP in S. cerevisiae | percent response vs DMSO, % at 10 µM | 330,000 tested, 0.3% active | S. cerevisiae RPL19A-GFP strain, flow cytometry, 3 h; stronger effect = lower value;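 active means percent response vs DMSO below 50%; inconclusive means fewer than 70 events counted for the yeast strain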;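 further: median channel GFP fluorescence of the barcoded RPL19A-GFP strain; lower means less RPL19A-GFP as with rapamycin TOR inhibition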
CIT2-GFP yeast – yeast TOR pathway CIT2-GFP modulation; S. cerevisiae CIT2-GFP strain, flow cytometry, 3 h; 100 means same as DMSO wells; GFP response vs DMSO, % at 10 µM; 320,000 tested, 0.065% active;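 active means GFP response relative to DMSO above a set limit, near the screen mean plus 3 SD, cut at about 150% in these data; inconclusive means Fewer than 70 cells measured for a yeast strain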;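 further: ratio of well median GFP fluorescence to mean of DMSO wells on the plate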
Of the large screens only hits and unclear results are named; the others gave an inactive call; [ ] = dose if it differs, or a comment. An excerpt weighted towards active compounds, which were near 0.96% of everything screened.

CC(=O)N1CCC(=NNC(=O)c2cc3ccccc3cc2O)CC1	RPL19A TOR yeast 42[may fluoresce violet], CIT2-GFP yeast inconclusive
CCN(CC)c1ccc(/C=N/NC(=O)c2cc(C)nc3ccccc23)cc1	MEP2-GFP yeast 678[may fluoresce violet] (no result: AGP1-GFP MLPCN, LAP4 TOR yeast, CIT2-GFP yeast)
CC(O)[C@H]1CNCCN1CCc1cccc(F)c1 (some centres not stated)	none
CN1CCN(CCCCOc2ccccc2C=O)CC1	LAP4 TOR yeast 163
COc1ccc(Cn2nnnc2C(c2cccs2)N2CCCCCC2)cc1 (configuration not stated)	T cell modulator 52
CCCc1cc(=O)n(-c2nc3ccccc3s2)[nH]1	LAP4 TOR yeast 159
O=[N+]([O-])c1cccc(-c2ccc(/C=N/Nc3nc(N4CCCCC4)nc(N4CCCCC4)n3)o2)c1	LAP4 TOR yeast 151.9
Cc1ccc(CC2CC(=O)N(Cc3ccco3)C2=O)cc1 (configuration not stated)	LAP4 TOR yeast 191
CC1CCN(C(=O)COc2ncnc3ccccc23)CC1	AGP1-GFP MLPCN inconclusive, MEP2-GFP yeast 289[may fluoresce violet], RPL19A TOR yeast 46[may fluoresce violet], CIT2-GFP yeast inconclusive
O=C(N/N=C/c1ccc(-c2ccc(Br)cc2)o1)c1ccc2c(c1)OCO2	LAP4 TOR yeast 162.0
NC(=O)C1CCN(c2nc(-c3cc4ccccc4o3)cs2)CC1	T cell modulator 78.3
CCOC(=O)c1oc2ccccc2c1CSc1nnnn1-c1ccc(OC)cc1	AGP1-GFP MLPCN inconclusive, MEP2-GFP yeast 248[may fluoresce violet], CIT2-GFP yeast inconclusive
COc1ccc(CCC(=O)NCCOc2ccc(C)cc2)cc1	none
COc1ccc(Nc2cc(C(=O)NCCCN3CCN(C)CC3)c3ccccc3n2)cc1	MEP2-GFP yeast 244[may fluoresce violet], RPL19A TOR yeast 47[may fluoresce violet], CIT2-GFP yeast inconclusive
Cc1cc(-c2n[nH]c(=S)n2/N=C/C=C/c2ccco2)n[nH]1	AGP1-GFP MLPCN inconclusive, MEP2-GFP yeast 396.4[may fluoresce violet], RPL19A TOR yeast 37.2[may fluoresce violet], CIT2-GFP yeast inconclusive
COc1nc(NC2CCCCC2)nc(NC(C)(C)C)n1	none
CC(C)(C)Nc1nc(Cl)nc(NC2CCCCC2)n1	AGP1-GFP MLPCN inconclusive, RPL19A TOR yeast 42[may fluoresce violet], CIT2-GFP yeast inconclusive
Cc1cc(C)c(S(=O)(=O)Nc2cccc(C(=O)O)c2)cc1S(=O)(=O)Nc1cccc(C(=O)O)c1	none
COCc1c(C(=O)N/N=C(/C)c2cccs2)nnn1-c1nonc1N	none
Cc1cccc(NS(=O)(=O)c2ccc(-n3cccn3)cc2)c1C	AGP1-GFP MLPCN inconclusive, RPL19A TOR yeast 22[may fluoresce violet], CIT2-GFP yeast inconclusive
O=[N+]([O-])c1ccc(S(=O)(=O)N2CCC3(CC2)OCCN3S(=O)(=O)c2cccs2)cc1	none
c1ccc(Nc2nc(NCC3CCCO3)c3ccccc3n2)cc1 (configuration not stated)	none
C/C(=N\NC(=O)CC#N)c1cc2ccc(O)cc2oc1=O	AGP1-GFP MLPCN inconclusive, MEP2-GFP yeast 200.8[may fluoresce violet], RPL19A TOR yeast 16.1[may fluoresce violet], CIT2-GFP yeast inconclusive
N#CC(C#N)=C1C=C2C=C(N3CCCCC3)CCC2CC1 (configuration not stated)	AGP1-GFP MLPCN 190.0[may fluoresce green], MEP2-GFP yeast 896.0[may fluoresce green], LAP4 TOR yeast 712.1[may fluoresce green], CIT2-GFP yeast 630.7[may fluoresce green]
CCN(C[C@H]1N[C@@](CC)(C(=O)OC)[C@H]2C(=O)N(C)C(=O)[C@@H]12)C(=O)C1CCCCC1	none
COc1cccc(NC(=O)N2CCCC2C(=O)NCc2ccc(Cl)cc2)c1 (configuration not stated)	none
C#CCOCCOCCOCCNc1nc(N2CCN(C(=O)CCCCCCCCCCNC(=O)[C@H](CCCN=C(N)N)n3cc(C[C@@H](C)CC)nn3)CC2)nc(N2CCN(C(=O)CCCCCCCCCCNC(=O)[C@@H]([C@H](C)CC)n3cc(CCCCCN)nn3)CC2)n1	LAP4 TOR yeast 193
O=C(NCCc1c[nH]c2ccccc12)/C(=C\c1cccnc1)NC(=O)c1ccccc1F	none
O=C(CN1C(=O)S/C(=C\c2ccc(Cl)cc2)C1=O)NCCCn1ccnc1	none
Cc1ccc(CNS(=O)(=O)c2cc(F)ccc2CN2C(=O)c3cccnc3C2=O)o1	none
OCC1(Cc2ccccc2)CCN(Cc2ccc(-c3ccco3)cc2)CC1	none
CCOc1ccc(NC(=O)C2CCCN(c3c(CC)c(C)nc4ncnn34)C2)cc1 (configuration not stated)	MEP2-GFP yeast 214[may fluoresce violet], CIT2-GFP yeast inconclusive
CCN(CC)CCN1C(=O)c2ccccc2NC1c1ccc(Br)cc1 (configuration not stated)	none
Cc1cc(C)cc(OCC(=O)N(Cc2ccc(N(C)C)cc2)C2CCS(=O)(=O)C2)c1 (configuration not stated)	none
O=C(Nc1ccc(CN2CCOCC2)cc1)c1ccc(Cl)cc1Cl	none
COc1ccc(C(=O)Nc2c(O)ccc3ccccc23)cc1OC	AGP1-GFP MLPCN inconclusive, MEP2-GFP yeast 489[may fluoresce violet], RPL19A TOR yeast 43[may fluoresce violet], CIT2-GFP yeast inconclusive
COc1cc(F)ccc1CN1CCC(n2nccc2NC(=O)C2CCOC2)CC1 (configuration not stated)	none
CC(C)C(NC(=O)c1cccc(S(=O)(=O)N2CCOCC2)c1)C(=O)NCc1ccc(Cl)cc1 (configuration not stated)	none
CCCCOc1ccccc1Cn1c(=O)oc2ccccc21	MEP2-GFP yeast 177.7[may fluoresce violet], CIT2-GFP yeast inconclusive (no result: AGP1-GFP MLPCN)
CC1CCN(c2nc3c(N)ncnc3n2[C@@H]2O[C@H](CO)[C@@H](O)[C@H]2O)CC1	none
COc1cccc(NC(=O)CSc2ccc3nnc(CCNC(=O)c4ccccc4)n3n2)c1	none
Cc1onc(-c2ccccc2)c1C(=O)N1CCC(C)CC1	MEP2-GFP yeast 220.7, LAP4 TOR yeast 159.7
COc1ccc(C2=NOC(C(=O)N3CCN(C(=O)c4ccco4)CC3)C2)cc1OC (configuration not stated)	none
Cc1ccc(NC(=O)Cn2cnc3cc([N+](=O)[O-])ccc3c2=O)cc1	none
COc1ccccc1C/C(N)=N/OC(=O)COc1ccc(C)cc1	none
Cc1cc(-c2nnc(SCC(=O)Nc3ccccc3Cl)n2C)no1	none
COC(=O)c1[nH]c2ccc(Br)cc2c1NC(=O)CN1CCN(C2CCCCC2)CC1	MEP2-GFP yeast 280.9[may fluoresce violet], RPL19A TOR yeast 17.0[may fluoresce violet], CIT2-GFP yeast inconclusive
Cc1ccc(-n2nc(C)c3c(C)c(CCC(=O)O)c(C)nc32)cc1	MEP2-GFP yeast 185, LAP4 TOR yeast 151
O=C(NCCCSc1ccccc1)c1cc(Cl)ccc1O	LAP4 TOR yeast 162.1
COc1ccc(OCc2nc3ccc(S(=O)(=O)Nc4ccccc4Cl)cc3[nH]2)cc1	AGP1-GFP MLPCN inconclusive, MEP2-GFP yeast 180.9[may fluoresce violet], RPL19A TOR yeast 26.8[may fluoresce violet], CIT2-GFP yeast inconclusive
CCN(C(=O)CN1CC(C)OC(C)C1)c1c(N)n(Cc2ccccc2)c(=O)[nH]c1=O (configuration not stated)	none
Cc1ccc2nc(NC(=O)c3ccco3)sc2c1	none
CCCc1nnc(SCC(=O)N2CCCCC2)n1CC1CCCO1 (configuration not stated)	MEP2-GFP yeast 200.3[may fluoresce violet], CIT2-GFP yeast inconclusive
O=C(Nc1cc(C(F)(F)F)ccc1-n1cncn1)c1ccc(F)cc1Cl	none
